Values after ≈ are worked out from the molar mass of the structure shown.
Columns and labels:
[1] = molecular target: Protein arginine N-methyltransferase 5 (Homo sapiens, UniProt O14744); assay: Inhibition of PRMT5 (unknown origin) assessed as inhibition of symmetric dimethylation of arginine incubated for 3 days by fluorescence based cellular target engagement assay
In short: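 MCF-7 cells (4000/well, collagen-coated plates) in EMEM with 0.01 mg/mL insulin and 10% FBS; 10-point 1:3 titration from 10,000 nM; 3 days at 37 °C/5% CO2; fixed, permeabilized, anti-SDMA antibody, then Alexa488 anti-rabbit IgG plus Hoechst; nuclear fluorescence by high-content imaging versus DMSO; EC50 by four-parameter robust fit.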

[2] = Plasma clearance in rat; type: ADME
[3] = MRT in rat; type: ADME; conditions: in vivo
[4] = Solubility of the compound in FaSSIF at pH 7 at 200 uM incubated for 24 hrs by UV-vis detection based HPLC analysis; type: physicochemical
[5] = tested on: Z-138; assay: Antiproliferative activity against human Z138 cells incubated for 10 days by cell titer-glo assay; type: functional, cell-based; conditions: Z-138, 240 h
[6] = Unbound clearance in rat; type: ADME; conditions: in vivo
[7] = Unbound volume of distribution in rat; type: ADME; conditions: in vivo
[8] = Solubility of the compound in […] at pH 2 at 200 uM incubated for 24 hrs by UV-vis detection based HPLC analysis; type: physicochemical
In short: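 10 mM DMSO stock added to 10 mM potassium phosphate buffer at pH 2 or pH 7, or FaSSIF pH 6.5, to 200 μM total; 24 h equilibration, filtration, then reverse-phase HPLC with UV–vis detection.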

[9] = Oral bioavailability in rat; type: ADME, organism-based; conditions: in vivo

Protein arginine N-methyltransferase 5, sequence (O14744 whole entry): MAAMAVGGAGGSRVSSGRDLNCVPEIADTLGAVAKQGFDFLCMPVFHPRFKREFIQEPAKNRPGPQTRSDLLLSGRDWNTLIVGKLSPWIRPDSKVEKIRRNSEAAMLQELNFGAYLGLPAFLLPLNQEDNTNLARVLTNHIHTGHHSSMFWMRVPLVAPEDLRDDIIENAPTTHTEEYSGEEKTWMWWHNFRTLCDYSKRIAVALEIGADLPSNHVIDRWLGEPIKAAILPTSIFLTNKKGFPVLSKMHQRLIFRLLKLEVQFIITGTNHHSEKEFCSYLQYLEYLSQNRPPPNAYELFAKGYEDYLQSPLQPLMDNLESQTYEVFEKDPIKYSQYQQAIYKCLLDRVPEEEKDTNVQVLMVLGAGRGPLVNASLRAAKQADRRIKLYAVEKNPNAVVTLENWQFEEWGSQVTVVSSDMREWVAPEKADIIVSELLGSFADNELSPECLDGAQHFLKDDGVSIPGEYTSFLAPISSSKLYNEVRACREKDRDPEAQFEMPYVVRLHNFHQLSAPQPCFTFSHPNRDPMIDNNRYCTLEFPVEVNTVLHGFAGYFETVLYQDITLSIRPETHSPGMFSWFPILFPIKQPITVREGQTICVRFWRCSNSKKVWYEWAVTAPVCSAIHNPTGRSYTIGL

Row | Structure (SMILES) | EC50 [1] | clearance [2] | MRT [3] | solubility at 24 h, 200 µM [4] | EC50 [5] | CL free [6] | Vdu [7] | solubility at 24 h, 200 µM [8] | bioavailability [9]
1 | Nc1nc2cc(C[C@@H]3CC[C@@]4(O)[C@@H]3C[C@@H](n3ccc5c(N)ncnc53)[C@@H]4O)ccc2cc1Br | 2.9 nM | 15 mL/min/kg | 1.6 h | 20 µM (≈ 10.2 µg/mL) | 6.9 nM | 1559 mL/min/kg | 136 L/kg | 147 µM (≈ 74.9 µg/mL) | 10%
2 | Nc1nc2cc(C[C@@H]3CC[C@@]4(O)[C@@H]3O[C@@H](n3ccc5c(N)ncnc53)[C@@H]4O)ccc2cc1Cl | 1.2 nM | 46 mL/min/kg | 1.3 h | 60 µM (≈ 28 µg/mL) | 3.2 nM | 1045 mL/min/kg | 79 L/kg | 159 µM (≈ 74.2 µg/mL) | 8%
3 | Cc1ncnc2c1ccn2[C@@H]1O[C@@H]2[C@H](Cc3ccc4cc(F)c(N)nc4c3)CC[C@]2(O)[C@H]1O | 14 nM | 32 mL/min/kg | 1 h | 118 µM (≈ 53 µg/mL) | 23 nM | 351 mL/min/kg | 20 L/kg | 159 µM (≈ 71.5 µg/mL) | 51%
4 | Nc1nc2cc(C[C@@H]3CC[C@@]4(O)[C@@H]3O[C@@H](n3ccc5c(C6CC6)ncnc53)[C@@H]4O)ccc2cc1Br | 5.3 nM |  |  |  | 67 nM |  |  |  | 
5 | Cc1nc(N)c2ccn([C@@H]3O[C@@H]4[C@H](Cc5ccc6cc(Br)c(N)nc6c5)CC[C@]4(O)[C@H]3O)c2n1 | 3.2 nM | 31 mL/min/kg | 1.5 h | 21 µM (≈ 11 µg/mL) | 6.4 nM | 1337 mL/min/kg | 116 L/kg | 151 µM (≈ 79.3 µg/mL) | 11%
6 | Nc1nc2cc(C[C@@H]3CC[C@@]4(O)[C@@H]3O[C@@H](n3ccc5c(N)ncnc53)[C@@H]4O)c(F)cc2cc1F | 2.8 nM | 40 mL/min/kg | 1.6 h | 110 µM (≈ 51.5 µg/mL) | 20 nM | 844 mL/min/kg | 80 L/kg | 156 µM (≈ 73.1 µg/mL) | 30%
7 | Nc1nc2cc(C[C@@H]3CC[C@@]4(O)[C@@H]3O[C@@H](n3ccc5c(N)ncnc53)[C@@H]4O)ccc2cc1Br | 1.3 nM | 25 mL/min/kg | 1.5 h | 35 µM (≈ 17.9 µg/mL) | 1.7 nM | 940 mL/min/kg | 82 L/kg | 162 µM (≈ 82.8 µg/mL) | 10%
8 | CNc1ncnc2c1ccn2[C@@H]1O[C@@H]2[C@H](Cc3ccc4cc(Br)c(N)nc4c3)CC[C@]2(O)[C@H]1O | 9.9 nM | 31 mL/min/kg | 1 h |  | 16 nM | 900 mL/min/kg | 52 L/kg |  | 20%
9 | Nc1nc2cc(O[C@H]3CC[C@@]4(O)[C@@H]3O[C@@H](n3ccc5c(N)ncnc53)[C@@H]4O)ccc2cc1Cl | 1.2 nM | 22 mL/min/kg | 1.4 h | < 1 µM | 7.5 nM | 412 mL/min/kg | 34 L/kg | 158 µM (≈ 74.1 µg/mL) | 2%
10 | Cc1cc2ccc(C[C@@H]3CC[C@@]4(O)[C@@H]3O[C@@H](n3ccc5c(N)ncnc53)[C@@H]4O)cc2nc1N | 3.2 nM | 106 mL/min/kg | 0.8 h | 137 µM (≈ 61.2 µg/mL) | 0.77 nM | 523 mL/min/kg | 24 L/kg | 151 µM (≈ 67.4 µg/mL) | 
11 | CNc1ncnc2c1ccn2[C@@H]1O[C@@H]2[C@@H](Oc3ccc4cc(Br)c(N)nc4c3)CC[C@]2(O)[C@H]1O | 5.3 nM | 12 mL/min/kg | 1.2 h | 14 µM (≈ 7.38 µg/mL) | 23 nM | 3143 mL/min/kg | 222 L/kg | 163 µM (≈ 86 µg/mL) | 68%
12 | Nc1nc2cc(O[C@H]3CC[C@@]4(O)[C@@H]3O[C@@H](n3ccc5c(N)ncnc53)[C@@H]4O)ccc2cc1F | 0.9 nM | 49 mL/min/kg | 0.6 h | < 1 µM | 27 nM | 289 mL/min/kg | 11 L/kg | 158 µM (≈ 71.5 µg/mL) | 
13 | Nc1nc2cc(C[C@@H]3CC[C@@]4(O)[C@@H]3O[C@@H](n3ccc5c(N)ncnc53)[C@@H]4O)ccc2cc1F | 2.3 nM | 18 mL/min/kg | 1.3 h | 142 µM (≈ 64 µg/mL) | 8.3 nM | 1029 mL/min/kg | 111 L/kg | 163 µM (≈ 73.4 µg/mL) | 28%
